# ChEMBL document CHEMBL1641399, “Phytochemical investigations of Stemona curtisii and synthetic studies on stemocurtisine alkaloids” (2010)
# What was measured:
# Escherichia coli = assay: Antimicrobial activity against Escherichia coli; assay type: functional
# Cryptococcus neoformans = assay: Antimicrobial activity against Cryptococcus neoformans; assay type: functional
# Method in brief: (§1)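 Antifungal test read as MIC (µg/mL), following a previously published procedure, with amphotericin B run as positive control.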
# Klebsiella pneumoniae = assay: Antimicrobial activity against Klebsiella pneumoniae; assay type: functional
# Candida albicans = assay: Antimicrobial activity against Candida albicans; assay type: functional; method in brief: as §1
# Staphylococcus aureus [1] = assay: Antimicrobial activity against Staphylococcus aureus; assay type: functional
# Method in brief: (§2)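 Antibacterial MIC determination in µg/mL against a bacterial panel that includes Streptococcus pyogenes, with gentamicin as positive control; otherwise run by a literature procedure.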
# Streptococcus pyogenes = assay: Antimicrobial activity against Streptococcus pyogenes; assay type: functional
# Method in brief: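 Antibacterial test read as MIC (µg/mL), following a previously published procedure, with gentamicin run as positive control.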
# Staphylococcus aureus [2] = assay: Antimicrobial activity against methicillin-resistant Staphylococcus aureus; assay type: functional; method in brief: as §2
# [3] = target: Acetylcholinesterase (Homo sapiens) (UniProt P22303)
# Acetylcholinesterase (Homo sapiens), sequence (P22303 whole entry): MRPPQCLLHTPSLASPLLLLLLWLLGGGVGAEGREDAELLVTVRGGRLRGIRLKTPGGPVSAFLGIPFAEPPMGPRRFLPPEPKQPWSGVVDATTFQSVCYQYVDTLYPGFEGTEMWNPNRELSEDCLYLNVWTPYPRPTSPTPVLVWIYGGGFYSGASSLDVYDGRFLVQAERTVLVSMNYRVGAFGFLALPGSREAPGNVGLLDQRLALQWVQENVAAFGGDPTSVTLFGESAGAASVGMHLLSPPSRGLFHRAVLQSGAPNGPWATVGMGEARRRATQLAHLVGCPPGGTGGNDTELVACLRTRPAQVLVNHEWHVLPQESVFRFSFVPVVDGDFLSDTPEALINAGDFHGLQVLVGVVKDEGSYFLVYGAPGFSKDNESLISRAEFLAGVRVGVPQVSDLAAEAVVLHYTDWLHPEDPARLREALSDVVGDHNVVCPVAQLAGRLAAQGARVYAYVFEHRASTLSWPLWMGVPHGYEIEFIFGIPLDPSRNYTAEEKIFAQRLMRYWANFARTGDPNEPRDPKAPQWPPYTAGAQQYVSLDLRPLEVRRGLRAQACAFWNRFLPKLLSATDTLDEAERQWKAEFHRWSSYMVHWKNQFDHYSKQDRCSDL
Molecule,MIC (Escherichia coli) [µg/mL],MIC (Cryptococcus neoformans) [µg/mL],MIC (Klebsiella pneumoniae) [µg/mL],MIC (Candida albicans) [µg/mL],MIC (Staphylococcus aureus [1]) [µg/mL],MIC (Streptococcus pyogenes) [µg/mL],MIC (Staphylococcus aureus [2]) [µg/mL],MIC [3] [ng]
COc1c(C)c(O)c(C)c(-c2cc3c(O)cccc3o2)c1C [STEMOFURAN F],250,250,250,250,250,250,250,
GENTAMICIN,250,250,250,250,250,250,250,
CC/C=C/C12C3CC4C5[C@@H](C)/C(=C6/OC(=O)C(C)=C6OC)O[C@]5(O3)C1CCN42 (some centres undefined),,,,,,,,5
COc1cc(-c2cc3c(O)cccc3o2)c(C)c(O)c1C [STEMOFURAN E],250,250,250,250,250,250,250,
C[C@@H]1[C@H](O)[C@@H](C)/C=C/C=C/C=C/C=C/C=C/C=C/C=C/[C@H](O[C@@H]2O[C@H](C)[C@@H](O)[C@H](N)[C@@H]2O)C[C@@H]2O[C@](O)(C[C@@H](O)C[C@@H](O)[C@H](O)CC[C@@H](O)C[C@@H](O)CC(=O)O[C@H]1C)C[C@H](O)[C@H]2C(=O)O [AMPHOTERICIN B],250,250,250,250,250,250,250,
CC[C@H](O)[C@@H]1CC[C@@H]2O[C@@]34CCC[N+]1([O-])[C@@H]2[C@H]3[C@H](C)/C(=C1/OC(=O)C(C)=C1OC)O4 (some centres undefined),,,,,,,,100
COc1cc(-c2cc3c(O)cccc3o2)c(C)c(OC)c1C [STEMOFURAN J],250,250,250,250,250,250,250,
COc1c(C)c(O)c(C)c(-c2cc3ccccc3o2)c1C [STEMOFURAN K],250,250,250,250,250,250,250,
